pKi: −log10 of the molar value.
Key:
[1] = Inhibition of [3H]25-6981 binding to N-methyl-D-aspartate glutamate receptor 2B of rat brain
Mus musculus = assay: In vivo effective dose in mice after intraperitoneal administration using standard sound induced seizures assay; type: functional; conditions: ip
In short: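 DBA/2 mice; compound given intraperitoneally 30 min before sound-induced seizure testing; ED50 in mg/kg.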

[2] = target: T1, Muscarinic acetylcholine receptor M1 (Rattus norvegicus, UniProt P08482); assay: Binding affinity towards muscarinic acetylcholine receptor M1 in […] using [3H]pirenzepine as radioligand
T1 sequence (P08482 whole entry): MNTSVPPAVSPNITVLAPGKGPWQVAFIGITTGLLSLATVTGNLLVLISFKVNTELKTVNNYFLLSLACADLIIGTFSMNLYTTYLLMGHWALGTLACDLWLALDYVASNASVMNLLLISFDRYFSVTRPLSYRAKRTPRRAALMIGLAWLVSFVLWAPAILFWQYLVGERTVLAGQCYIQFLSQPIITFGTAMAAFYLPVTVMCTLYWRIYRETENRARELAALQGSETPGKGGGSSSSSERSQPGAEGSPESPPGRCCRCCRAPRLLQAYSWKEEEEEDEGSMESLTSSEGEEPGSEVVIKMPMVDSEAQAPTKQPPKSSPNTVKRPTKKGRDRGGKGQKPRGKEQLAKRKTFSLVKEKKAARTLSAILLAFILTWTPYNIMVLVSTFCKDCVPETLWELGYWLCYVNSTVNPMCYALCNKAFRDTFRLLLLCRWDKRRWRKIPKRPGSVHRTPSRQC

[3] = target: T2, Adrenergic receptor alpha-1 (Rattus norvegicus, UniProt P15823+P23944+P43140); assay: Binding affinity towards Alpha-1 adrenergic receptor in rat brain using [3H]prazosin; type: tissue-based
T2 sequence (P15823 whole entry): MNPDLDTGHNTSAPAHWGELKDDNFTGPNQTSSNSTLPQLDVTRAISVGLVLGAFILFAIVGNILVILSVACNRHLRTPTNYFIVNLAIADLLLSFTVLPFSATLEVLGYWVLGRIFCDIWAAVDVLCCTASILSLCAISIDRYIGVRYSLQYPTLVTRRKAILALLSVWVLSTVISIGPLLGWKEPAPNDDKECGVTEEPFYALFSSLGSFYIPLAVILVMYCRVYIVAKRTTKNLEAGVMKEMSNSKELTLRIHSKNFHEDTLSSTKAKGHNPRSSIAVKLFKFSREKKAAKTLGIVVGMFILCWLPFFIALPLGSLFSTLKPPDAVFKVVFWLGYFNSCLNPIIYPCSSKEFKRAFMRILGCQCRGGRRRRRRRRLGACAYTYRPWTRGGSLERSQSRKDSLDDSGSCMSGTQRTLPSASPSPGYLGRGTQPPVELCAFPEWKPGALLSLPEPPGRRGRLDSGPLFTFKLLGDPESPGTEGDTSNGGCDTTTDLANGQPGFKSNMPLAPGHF
T2 sequence (P23944 whole entry): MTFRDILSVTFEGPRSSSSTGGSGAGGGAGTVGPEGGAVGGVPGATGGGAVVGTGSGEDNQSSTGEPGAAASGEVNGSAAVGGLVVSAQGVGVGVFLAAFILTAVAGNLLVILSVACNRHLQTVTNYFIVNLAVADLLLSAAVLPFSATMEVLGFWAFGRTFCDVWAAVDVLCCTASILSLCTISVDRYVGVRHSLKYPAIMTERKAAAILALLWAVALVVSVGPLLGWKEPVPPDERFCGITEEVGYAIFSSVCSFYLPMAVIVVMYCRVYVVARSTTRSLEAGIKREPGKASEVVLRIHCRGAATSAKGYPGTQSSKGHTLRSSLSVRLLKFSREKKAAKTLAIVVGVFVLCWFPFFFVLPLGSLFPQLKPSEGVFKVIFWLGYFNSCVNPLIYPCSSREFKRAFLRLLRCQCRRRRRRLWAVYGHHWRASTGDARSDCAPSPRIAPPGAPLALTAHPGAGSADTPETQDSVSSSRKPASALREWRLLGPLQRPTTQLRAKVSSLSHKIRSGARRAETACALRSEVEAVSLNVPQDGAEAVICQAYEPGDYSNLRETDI
T2 sequence (P43140 whole entry): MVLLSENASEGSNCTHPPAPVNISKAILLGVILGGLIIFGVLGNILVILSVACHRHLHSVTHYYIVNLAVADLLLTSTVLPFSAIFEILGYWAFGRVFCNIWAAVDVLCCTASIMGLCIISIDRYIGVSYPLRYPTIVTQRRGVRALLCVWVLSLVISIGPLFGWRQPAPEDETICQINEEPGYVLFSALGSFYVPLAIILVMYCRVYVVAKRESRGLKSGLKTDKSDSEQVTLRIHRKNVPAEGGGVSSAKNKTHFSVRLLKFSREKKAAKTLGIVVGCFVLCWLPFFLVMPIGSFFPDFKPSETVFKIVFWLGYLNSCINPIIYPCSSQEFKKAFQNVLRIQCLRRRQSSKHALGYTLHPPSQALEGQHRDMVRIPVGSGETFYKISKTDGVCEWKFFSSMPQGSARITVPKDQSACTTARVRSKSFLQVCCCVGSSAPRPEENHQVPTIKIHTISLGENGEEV

[4] = target: T2, Adrenergic receptor alpha-1; assay: Binding affinity towards alpha receptor in rat brain using [3H]prazosin as radioligand; type: tissue-based
[5] = target: T1, Muscarinic acetylcholine receptor M1; assay: Binding affinity towards Muscarinic acetylcholine receptor M1 in […] using [3H]pirenzepine as radioligand
[6] = Binding affinity towards N-methyl-D-aspartate (NMDA) receptor in rat brain using [3H]-25-6981 as radioligand; type: tissue-based

Compound	pKi [1]	ED50 (Mus musculus) [mg/kg]	pKi [2]	Ki [3] [nM]	Ki [4] [nM]	pKi [5]	pKi [6]
c1ccc2c(c1)CCN(c1ccncc1)C2	8.10	3	6.14	5800			
COc1cc2c(cc1OC)CN(c1ccncc1)CC2	4.55						
OCCNc1cc(N2CCc3ccccc3C2)nc2ccccc12	8.46	< 12		430			
OCCNc1cc(N2CCc3ccccc3C2)c2ccccc2n1					1700	5.17	7.66
Cc1cc(N2CCc3ccccc3C2)cc(NCCO)n1		18			3500	5.17	8.70
Clc1ccc2c(c1)CCN(c1ccncc1)C2	6.64						
Cc1cc(N2CCc3ccccc3C2)cc(NC(=O)CO)n1					20000	4.22	7.82
CCOC(=O)C(=O)Nc1cc(N2CCc3ccccc3C2)cc(C)n1					12000	4.96	8.10
Nc1cc(N2CCc3ccccc3C2)c2ccccc2n1					120		7.72
c1ccc2c(c1)CCN(c1ccnc3ccccc13)C2	7.54	25	5.59	3200			
Clc1cccc2c1CN(c1ccncc1)CC2	7.59		6.19	3800			
Cc1cc(N2CCc3ccccc3C2)c2ccccc2n1	7.12						
Cc1cc(N2CCc3ccccc3C2)ccn1					5700		8.10
Nc1cc(N2CCc3ccccc3C2)ccn1					2100	6.40	8.70
Cc1cc(N2CCc3ccccc3C2)cc(N)n1					1500	5.59	8.40
Clc1cccc2c1CCN(c1ccncc1)C2	8.10	2	6.18	1500			
C[C@@H]([C@H](O)c1ccc(O)cc1)N1CCC(Cc2ccccc2)CC1 [(R,S)-IFENPRODIL]		16		12			
OCCNc1ccnc(N2CCc3ccccc3C2)c1	8.70	13		2300			
Clc1ccc2c(c1)CN(c1ccncc1)CC2	7.43		6.00	1300			
CC1CN(c2ccncc2)Cc2ccccc21 (stereo not given)	7.60		6.05	2200			
